# Test results published in publication PMC9850729 (ACS Omega, 2023).
# pIC50: −log10 of the molar value. Residues, ends and D or L forms follow the SMILES beside them.
# What was measured:
# Assay type in all cases: cell-based
# MCF-7 cells [1] = experiment: MTT viability assay, MCF-7; conditions: read-out: IC50 MCF-7, 2 h peptide treatment, 6.25-200 μg mL^–1, n = 3
# Method in brief: (§1)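 Cancer cells were cultured in supplemented RPMI-1640, seeded at 1×10^4 per well, adhered 12 h and synchronized 12 h in incomplete medium. Peptide was applied at 6.25–200 μg mL⁻¹ for 2 h, then MTT was added for 4 h, formazan dissolved in DMSO, and absorbance read at 575 nm; n = 3. Selectivity was taken as the IC₅₀ in MCF-12 cells, foreskin-derived primary fibroblasts or erythrocytes divided by the cancer-cell IC₅₀.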
# MDA-MB-231 cells = experiment: MTT viability assay, MDA-MB-231; conditions: read-out: IC50 MDA-MB-231, 2 h peptide treatment, 6.25-200 μg mL^–1, n = 3
# Method in brief: as §1
# MCF-7 cells [2] = experiment: Wound-healing assay; conditions: substance alone (peptide at IC50), n = 12
pIC50 (MCF-7 cells [1]),pIC50 (MDA-MB-231 cells),SMILES,"wound area reduced (MCF-7 cells [2]; MCF-7, 24 h after the wound)","wound area reduced (closure) (MCF-7 cells [2]; MCF-7, 48 h after the wound) [%]"
4.17,4.14,N=C(N)NCCC[C@H](NC(=O)[C@H](Cc1c[nH]c2ccccc12)NC(=O)[C@H](CCC(N)=O)NC(=O)[C@H](Cc1c[nH]c2ccccc12)NC(=O)[C@H](CCCNC(=N)N)NC(=O)[C@H](Cc1c[nH]c2ccccc12)NC(=O)[C@H](CCC(N)=O)NC(=O)[C@H](Cc1c[nH]c2ccccc12)NC(=O)[C@H](CCCNC(=N)N)NC(=O)[C@@H](N)CCCNC(=N)N)C(N)=O [RR-1-R] (H-RRWQWRWQWR-NH2),–,–
–,–,C[C@]12CC[C@@H]3c4ccc(O)cc4CC[C@H]3[C@@H]1CC[C@@H]2O [estradiol],about 20%,40
4.24,4.17,N=C(N)NCCC[C@H](NC(=O)[C@H](CCCNC(=N)N)NC(=O)[C@H](Cc1c[nH]c2ccccc12)NC(=O)[C@H](CCC(N)=O)NC(=O)[C@H](Cc1c[nH]c2ccccc12)NC(=O)[C@H](CCCNC(=N)N)NC(=O)[C@H](Cc1c[nH]c2ccccc12)NC(=O)[C@H](CCC(N)=O)NC(=O)[C@H](Cc1c[nH]c2ccccc12)NC(=O)[C@H](CCCNC(=N)N)NC(=O)[C@@H](N)CCCNC(=N)N)C(N)=O [RR-1-RR] (H-RRWQWRWQWRR-NH2),–,–
